In ChEMBL document CHEMBL2401736, “HCV NS5A replication complex inhibitors. Part 5: discovery of potent and pan-genotypic glycinamide cap derivatives” (Bioorg Med Chem Lett, 2013):

Key:
[1] = tested on: Bovine viral diarrhea virus 1; assay: Antiviral activity against Bovine viral diarrhea virus by luciferase assay; assay type: functional, organism-based
Procedure, shortened: (§1)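 EC50 values are means of at least two experiments, with at most threefold variation between them.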

Hepatitis C virus [2] = assay: Antiviral activity against Hepatitis C virus genotype 1a by ELISA; assay type: functional, organism-based, Hepacivirus hominis, subtype 1a; procedure, shortened: as §1
Hepatitis C virus [3] = assay: Antiviral activity against Hepatitis C virus genotype 1b by FRET assay; assay type: functional, organism-based, Hepacivirus hominis; procedure, shortened: as §1
[4] = Bovine viral diarrhea virus isolates and strains

| EC50 [1, 4] | EC50 (Hepatitis C virus [2]; Hepatitis C virus, subtype 1a) | EC50 (Hepatitis C virus [3]; Hepatitis C virus, genotype 1b) | EC50 [1] | EC50 (Hepatitis C virus [3]) | EC50 (Hepatitis C virus [2]) | Structure (SMILES) |
| --- | --- | --- | --- | --- | --- | --- |
| > 10000 nM | > 10000 nM | – | – | – | – | C[C@H](C(=O)N1CCC[C@H]1C(=O)Nc1ccc(/C=C/c2ccc(NC(=O)[C@@H]3CCCN3C(=O)[C@@H](C)c3ccccc3)cc2)cc1)c1ccccc1 |
| > 10000 nM | 37 nM | 0.42 nM | – | – | – | CC(=O)N1CCN(C(C(=O)N2CCC[C@H]2C(=O)Nc2ccc(C#Cc3ccc(NC(=O)[C@@H]4CCCN4C(=O)C(c4ccccc4)N4CCN(C(C)=O)CC4)cc3)cc2)c2ccccc2)CC1 (stereo not given in full) |
| 6740 nM | 970 nM | 63 nM | – | – | – | O=C(Nc1ccc(/C=C/c2ccc(NC(=O)[C@@H]3CCCN3C(=O)[C@@H](O)C3CCCCC3)cc2)cc1)[C@@H]1CCCN1C(=O)[C@@H](O)C1CCCCC1 |
| > 10000 nM | 447 nM | 4.6 nM | – | – | – | O=C(C(=O)N1CCC[C@H]1C(=O)Nc1ccc(/C=C/c2ccc(NC(=O)[C@@H]3CCCN3C(=O)C(=O)c3ccccc3)cc2)cc1)c1ccccc1 |
| – | > 1300 nM | 380 nM | – | – | – | C[C@@](O)(C(=O)N1CCC[C@H]1C(=O)Nc1ccc(Br)cc1)c1ccccc1 |
| 769 nM | – | < 4.6 nM | – | – | 1080 nM | CN(C)C(C)(C(=O)N1CCC[C@H]1C(=O)Nc1ccc(C#Cc2ccc(NC(=O)[C@@H]3CCCN3C(=O)C(C)(c3ccccc3)N(C)C)cc2)cc1)c1ccccc1 (single isomer, unassigned; diastereomer 2) |
| – | – | – | 1360 nM | 4.4 nM | 2700 nM | CN1CCN(C(C(=O)N2CCC[C@H]2C(=O)Nc2ccc(C#Cc3ccc(NC(=O)[C@@H]4CCCN4C(=O)C(c4ccccc4)N4CCN(C)CC4)cc3)cc2)c2ccccc2)CC1 (single isomer, unassigned; diastereomer 2) |
| > 10000 nM | – | – | – | 632 nM | > 5000 nM | CC(=O)N(C)C(C(=O)N1CCC[C@H]1C(=O)Nc1ccc(C#Cc2ccc(NC(=O)[C@@H]3CCCN3C(=O)C(c3ccccc3)N(C)C(C)=O)cc2)cc1)c1ccccc1 (single isomer, unassigned; diastereomer 2) |
| 3760 nM | 910 nM | < 4.6 nM | – | – | – | N[C@@H](C(=O)N1CCC[C@H]1C(=O)Nc1ccc(C#Cc2ccc(NC(=O)[C@@H]3CCCN3C(=O)[C@H](N)c3ccccc3)cc2)cc1)c1ccccc1 |
| 1900 nM | < 4.6 nM | < 4.6 nM | – | – | – | CN(C)[C@@H](C(=O)N1CCC[C@H]1C(=O)Nc1ccc(C#Cc2ccc(NC(=O)[C@@H]3CCCN3C(=O)[C@@H](c3ccccc3)N(C)C)cc2)cc1)c1ccccc1 |
| 1200 nM | 628 nM | < 4.6 nM | – | – | – | CN(C)[C@H](C(=O)N1CCC[C@H]1C(=O)Nc1ccc(C#Cc2ccc(NC(=O)[C@@H]3CCCN3C(=O)[C@H](c3ccccc3)N(C)C)cc2)cc1)c1ccccc1 |
| 1730 nM | 1290 nM | < 4.6 nM | – | – | – | CN(C)[C@H](Cc1ccccc1)C(=O)N1CCC[C@H]1C(=O)Nc1ccc(C#Cc2ccc(NC(=O)[C@@H]3CCCN3C(=O)[C@@H](Cc3ccccc3)N(C)C)cc2)cc1 |
| > 10000 nM | 114 nM | 0.018 nM | – | – | – | CCOC(=O)N[C@@H](C(=O)N1CCC[C@H]1C(=O)Nc1ccc(C#Cc2ccc(NC(=O)[C@@H]3CCCN3C(=O)[C@H](NC(=O)OCC)c3ccccc3)cc2)cc1)c1ccccc1 |
| > 10000 nM | 70 nM | 0.002 nM | – | – | – | CC(C)C(=O)N[C@@H](C(=O)N1CCC[C@H]1C(=O)Nc1ccc(C#Cc2ccc(NC(=O)[C@@H]3CCCN3C(=O)[C@H](NC(=O)C(C)C)c3ccccc3)cc2)cc1)c1ccccc1 |
| 1490 nM | 3240 nM | 500 nM | – | – | – | CN(C)[C@@H](Cc1ccccc1)C(=O)N1CCC[C@H]1C(=O)Nc1ccc(C#Cc2ccc(NC(=O)[C@@H]3CCCN3C(=O)[C@H](Cc3ccccc3)N(C)C)cc2)cc1 |
| > 10000 nM | 88 nM | 0.16 nM | – | – | – | CCCOC(=O)N[C@@H](C(=O)N1CCC[C@H]1C(=O)Nc1ccc(C#Cc2ccc(NC(=O)[C@@H]3CCCN3C(=O)[C@H](NC(=O)OCCC)c3ccccc3)cc2)cc1)c1ccccc1 |
| > 10000 nM | 71 nM | < 4.6 nM | – | – | – | CS(=O)(=O)N[C@@H](C(=O)N1CCC[C@H]1C(=O)Nc1ccc(C#Cc2ccc(NC(=O)[C@@H]3CCCN3C(=O)[C@H](NS(C)(=O)=O)c3ccccc3)cc2)cc1)c1ccccc1 |
| > 10000 nM | > 10000 nM | < 4.6 nM | – | – | – | CC(C)(C)OC(=O)N[C@H](C(=O)N1CCC[C@H]1C(=O)Nc1ccc(C#Cc2ccc(NC(=O)[C@@H]3CCCN3C(=O)[C@@H](NC(=O)OC(C)(C)C)c3ccccc3)cc2)cc1)c1ccccc1 |
| > 10000 nM | 3 nM | 0.5 nM | – | – | – | O=C(Nc1ccc(C#Cc2ccc(NC(=O)[C@@H]3CCCN3C(=O)C(c3ccccc3)N3CC[C@H](O)C3)cc2)cc1)[C@@H]1CCCN1C(=O)C(c1ccccc1)N1CC[C@H](O)C1 (stereo not given in full) |
| > 10000 nM | 137 nM | 0.28 nM | – | – | – | CC(C)OC(=O)N[C@@H](C(=O)N1CCC[C@H]1C(=O)Nc1ccc(C#Cc2ccc(NC(=O)[C@@H]3CCCN3C(=O)[C@H](NC(=O)OC(C)C)c3ccccc3)cc2)cc1)c1ccccc1 |
| 2500 nM | 772 nM | – | – | – | – | C[C@@H](C(=O)N1CCC[C@H]1C(=O)Nc1ccc(/C=C/c2ccc(NC(=O)[C@@H]3CCCN3C(=O)[C@H](C)c3ccccc3)cc2)cc1)c1ccccc1 |
| 2790 nM | 7.9 nM | ≤ 0.13 nM | – | – | – | CCN(C)C(C(=O)N1CCC[C@H]1C(=O)Nc1ccc(C#Cc2ccc(NC(=O)[C@@H]3CCCN3C(=O)C(c3ccccc3)N(C)CC)cc2)cc1)c1ccccc1 (stereo not given in full) |
| – | – | – | – | 57 nM | 2450 nM | CC(=O)N(C)C(C(=O)N1CCC[C@H]1C(=O)Nc1ccc(C#Cc2ccc(NC(=O)[C@@H]3CCCN3C(=O)C(c3ccccc3)N(C)C(C)=O)cc2)cc1)c1ccccc1 (single isomer, unassigned; diastereomer 1) |
| > 10000 nM | 4650 nM | < 4.6 nM | – | – | – | O=C(Nc1ccc(/C=C/c2ccc(NC(=O)[C@@H]3CCCN3C(=O)[C@H](O)C3CCCCC3)cc2)cc1)[C@@H]1CCCN1C(=O)[C@H](O)C1CCCCC1 |
| > 10000 nM | 245 nM | 0.002 nM | – | – | – | CC(C)(C)OC(=O)N[C@@H](C(=O)N1CCC[C@H]1C(=O)Nc1ccc(C#Cc2ccc(NC(=O)[C@@H]3CCCN3C(=O)[C@H](NC(=O)OC(C)(C)C)c3ccccc3)cc2)cc1)c1ccccc1 |
| 3280 nM | 1.4 nM | 0.094 nM | – | – | – | O=C(Nc1ccc(C#Cc2ccc(NC(=O)[C@@H]3CCCN3C(=O)C(c3ccccc3)N3CC[C@@H](O)C3)cc2)cc1)[C@@H]1CCCN1C(=O)C(c1ccccc1)N1CC[C@@H](O)C1 (stereo not given in full) |
| > 10000 nM | 390 nM | 22 nM | – | – | – | O=C(Nc1ccc(/C=C/c2ccc(NC(=O)[C@@H]3CCCN3C(=O)c3nccc4ccccc34)cc2)cc1)[C@@H]1CCCN1C(=O)c1nccc2ccccc12 |
| – | – | – | 697 nM | – | 100 nM | CN(C)C(C)(C(=O)N1CCC[C@H]1C(=O)Nc1ccc(C#Cc2ccc(NC(=O)[C@@H]3CCCN3C(=O)C(C)(c3ccccc3)N(C)C)cc2)cc1)c1ccccc1 (stereo in doubt; 5l.1) |
| > 10000 nM | > 9400 nM | < 4.6 nM | – | – | – | N[C@H](C(=O)N1CCC[C@H]1C(=O)Nc1ccc(C#Cc2ccc(NC(=O)[C@@H]3CCCN3C(=O)[C@@H](N)c3ccccc3)cc2)cc1)c1ccccc1 |

| Structure (SMILES) | EC50 [1, 4] | EC50 (Hepatitis C virus [2]; Hepatitis C virus, subtype 1a) | EC50 (Hepatitis C virus [3]; Hepatitis C virus, genotype 1b) | EC50 [1] | EC50 (Hepatitis C virus [3]) | EC50 (Hepatitis C virus [2]) |
| --- | --- | --- | --- | --- | --- | --- |
| O=C(Nc1ccc(C#Cc2ccc(NC(=O)[C@@H]3CCCN3C(=O)C(c3ccccc3)N3CCC(O)CC3)cc2)cc1)[C@@H]1CCCN1C(=O)C(c1ccccc1)N1CCC(O)CC1 (single isomer, unassigned; diastereomer 2) | – | – | – | 2970 nM | 4.6 nM | 600 nM |
